Rows were chosen to be rich in hits. Some 3.4% of all compounds tested hit in one or more screens of this group.
UCH37 DUB inh = blocks the human deubiquitinase UCH37. hit rate 0.33% among 330,000. inhibition, % (no concentration beside the values). Q9Y5K5. purified proteasome/UCH37, Ub-AMC cleavage fluorescence;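 active = mean inhibition over replicate wells above about 20%, limit read from the data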
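Schedule: 30 min plus 25 min, room temperature / Material: human UCH37 within purified proteasomes / Technique: AMC fluorescence intensity at 355/460 nm / Buffer or medium: pH 7.4 Tris-HCl (50 mM) with ovalbumin, ATP-MgCl2, DTT / Controls: wells without proteasome as full block, compound-free enzyme plus substrate as uninhibited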
PolyA inhibitor = yeast polyadenylation inhibition | S. cerevisiae SKY197-pL101 polyadenylation reporter, beta-gal luminescence; efflux-impaired pdr1/pdr3 knockout yeast; score 100 = 6 SD above DMSO | hit rate 0.02% among 300,000 | activity score, % at 12 µM;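 active = lowest replicate activity score at least 50, where 100 means six control SD above control mean; inconclusive = lowest score under 50 but half or more replicates reach 50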;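 also: yeast exposed to compound for 9 h at 30 °C; higher score means more reporter readthrough which indicates perturbed polyadenylation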
Arrestin-AP2 inh = human beta-arrestin and AP2 interaction inhibition | inhibition, % at 10 µM | hit rate 0.31% among 340,000 | FITC-arrestin peptide / GST-AP2 beads, flow cytometry; AP2 beta2 appendage carries R879A mutation;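 active = inhibition above a set limit, near 3 SD of compounds lacking own fluorescence, cut at about 54% in these data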
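System: GST-AP2 R879A glutathione beads; medium: PBS, Tween 20 0.05%, BSA 0.1%; reagent: fluorescein-tagged arrestin peptide at 50 nM final; schedule: pre-incubation 12 min, peptide binding 1 h, room temperature; detection: flow cytometry, FL1 (488/535 nm); read-out: inhibition as reduced fluorescein signal on beads, percent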
APOBEC3G inh = inhibitors of human APOBEC3G DNA deaminase; hit rate 0.28% among 330,000; recombinant A3G, ssDNA deamination FAM/TAMRA fluorescence; AID 493012; inhibition, % at 20 µM;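 active = inhibition of at least 40% at 20 µM, with no more than 30% in the related APOBEC3A deaminase screen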
AHR activator = activators of human aryl hydrocarbon receptor. P35869. AHR-responsive luciferase reporter cells, luminescence. activation, % at 5 µM. hit rate 2.5% among 320,000; in the data active = activation above about 47%
Target sequence (P35869 whole entry, looked up): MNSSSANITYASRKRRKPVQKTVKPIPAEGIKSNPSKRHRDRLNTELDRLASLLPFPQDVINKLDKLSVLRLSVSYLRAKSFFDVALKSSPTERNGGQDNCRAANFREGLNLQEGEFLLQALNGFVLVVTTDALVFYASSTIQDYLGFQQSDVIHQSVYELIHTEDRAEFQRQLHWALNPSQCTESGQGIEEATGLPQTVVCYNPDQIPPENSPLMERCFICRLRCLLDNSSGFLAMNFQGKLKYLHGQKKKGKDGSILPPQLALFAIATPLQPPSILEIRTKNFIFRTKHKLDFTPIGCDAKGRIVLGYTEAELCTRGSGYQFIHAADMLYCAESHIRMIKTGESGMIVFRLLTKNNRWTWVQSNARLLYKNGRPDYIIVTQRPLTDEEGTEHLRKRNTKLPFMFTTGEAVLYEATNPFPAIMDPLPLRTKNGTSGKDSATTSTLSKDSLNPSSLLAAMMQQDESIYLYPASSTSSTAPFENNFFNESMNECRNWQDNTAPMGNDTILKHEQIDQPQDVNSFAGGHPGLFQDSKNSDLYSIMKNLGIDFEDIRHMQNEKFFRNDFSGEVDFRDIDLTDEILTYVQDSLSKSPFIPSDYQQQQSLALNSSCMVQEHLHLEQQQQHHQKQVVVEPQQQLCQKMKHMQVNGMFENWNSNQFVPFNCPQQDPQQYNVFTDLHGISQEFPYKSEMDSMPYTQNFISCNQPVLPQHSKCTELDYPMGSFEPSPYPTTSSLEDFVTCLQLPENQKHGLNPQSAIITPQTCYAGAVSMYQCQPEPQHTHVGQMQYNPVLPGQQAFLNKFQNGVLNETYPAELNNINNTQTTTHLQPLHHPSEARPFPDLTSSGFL
APOBEC3A inh = human APOBEC3A DNA deaminase inhibition. recombinant A3A, FAM/TAMRA ssDNA deamination fluorescence. inhibition, % at 20 µM. hit rate 0.41% among 330,000;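 active = at least 40% inhibition at 20 µM here, with at most 30% in a related deaminase screen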
A number is an active result; . = inactive; ? = inconclusive; / = no result shown.

SMILES | UCH37 DUB inh | PolyA inhibitor | Arrestin-AP2 inh | APOBEC3G inh | AHR activator | APOBEC3A inh
COc1ccc(/C(C)=N/NC(=S)NCc2ccco2)cc1 | / | . | . | . | 63 | .
Cc1ccc(-c2csc(NC(=O)c3c(C)noc3C)n2)s1 | . | / | . | . | 76.0 | .
CCOc1ccc(Br)cc1C(=O)NN=Cc1cccnc1 | . | / | / | / | / | /
O=C(COc1ccc(-c2ccccc2)cc1)NN=Cc1cc(O)ccc1Br | . | / | / | / | / | /
CCCOc1ccc(C(=O)NN=Cc2ccc(-c3ccc(S(=O)(=O)Nc4ncccn4)cc3)o2)cc1 | . | / | / | / | / | /
COc1ccc(C=NNC(=O)CCN2CCCCC2c2cccnc2)cc1Cn1cc([N+](=O)[O-])cn1 (configuration not stated) | . | / | / | / | / | /
COc1ccc(CCC(=O)NN=C(C)c2ccc3c(c2)OCO3)cc1 | . | / | / | / | / | /
Cc1c(C(=O)Nc2nccs2)oc2c(Cl)cccc12 | . | . | . | . | 55 | .
Cc1ccc2c(C)nc(Nc3nc(CSc4nnc(C)s4)cc(=O)[nH]3)nc2c1 | . | / | . | . | . | .
CC(C)C(=O)Nc1cc(-c2nc3ncccc3o2)ccc1Cl | . | . | . | . | . | .
COc1ccc(S(=O)(=O)Oc2cccc(C=N/N=C3/NC(=O)C(CC(=O)O)S3)c2)cc1 (configuration not stated) | . | / | / | / | / | /
COc1ccc2c(c1)C(=NNC(=O)c1ccccn1)c1cc(OC)ccc1-2 | . | . | . | . | 52.2 | .
CC1=Nc2ccccc2/C1=C\c1sc(Nc2ccc(C)cc2)nc1O | / | . | . | . | 79 | .
COc1ccc(OC)c2c1sc(=NC(=O)c1ccco1)n2C | . | . | . | . | 51.4 | .
CC(C)(C)C1CCC(OC(=O)CN2CCOCC2)CC1 (configuration not stated) | . | . | . | . | . | .
Cc1cc(C)c(C(=O)N2CCCC(Nc3ccc(C)c(C)c3)C2)o1 (configuration not stated) | . | . | . | . | 63 | .
Cc1ccc(C(=O)Nc2ccc3c(c2)OCO3)cc1S(=O)(=O)N1CCOCC1 | . | . | . | . | . | .
CCOc1ccc(N2CC(C(=O)NCc3ccco3)CC2=O)cc1 (configuration not stated) | . | . | . | . | . | .
CC(Sc1nnc(N)s1)C(=O)Nc1nccs1 (configuration not stated) | . | . | . | . | . | .
Cc1n[nH]c(=S)n1/N=C/c1ccccc1OCc1ccc(Cl)cc1Cl | / | . | . | . | 48.6 | .
O=C(CN1CCCc2ccccc21)N/N=C/c1ccccc1O | / | . | . | . | 47.4 | .
O=C(NCCc1ccccc1)c1nc2nc(-c3cccs3)cc(C(F)(F)F)n2n1 | . | . | . | . | 77 | .
Cc1cc(C)c(S(=O)(=O)N=C2C=C(Sc3ncn[nH]3)C(=O)c3ccccc32)cc1C | 30.7 | / | / | / | / | /
COc1cc(OC)cc(C(=O)Nc2c(F)cccc2F)c1 | . | . | . | . | 59.0 | .
Cc1ccsc1C=Nn1c(COc2ccccc2)n[nH]c1=S | . | / | / | / | / | /
SMILES | UCH37 DUB inh | PolyA inhibitor | Arrestin-AP2 inh | APOBEC3G inh | AHR activator | APOBEC3A inh
COc1ccc(N2C(=O)NC(NC(=O)C(C)(C)C)(C(F)(F)F)C2=O)cc1 (configuration not stated) | . | . | . | . | . | .
COc1ccc2cc(C(N)=O)c(=NNC(=O)c3ccco3)oc2c1 | . | / | / | / | / | /
COc1ccc(NC(=O)C(=O)NN=C(C)CC(=O)Nc2ccccn2)c(OC)c1 | . | / | / | / | / | /
Oc1ccc2ccccc2c1N=Nc1ccccn1 | . | . | . | . | 74 | .
COc1ccc(C(=O)c2nccc3cc(OC)c(OC)cc23)cc1OC | 48 | / | . | . | . | .
COC(=O)C1=CN(c2ccc(OC)cc2)C=C(C(=O)OC)C1c1cccc(F)c1 | . | . | . | . | . | .
CSc1ccc(C2N=C(c3ccccc3)NO2)cc1 (configuration not stated) | . | . | . | . | 58.3 | .
N#CCCn1cc(C=NNC(=O)c2ccncc2)c(-c2ccccc2)n1 | . | / | / | / | / | /
N/C(=N\OC(=O)c1ccc2ccccc2c1)c1ccc(Br)cc1 | . | . | . | . | . | .
O=C(CCNC(=O)c1ccccc1Cl)NNC(=O)c1ccccc1O | . | . | . | . | 68.3 | .
Cn1c2ccccc2n2c(=O)c(Cl)c(-c3ccccc3)c(C#N)c12 | . | . | . | . | 59 | .
Cc1ccc(NC(=S)NC(=O)C2CC2)cc1Cl | . | / | . | . | / | .
Cc1ccc(O)c(Nc2ncnc3ccc([N+](=O)[O-])cc23)c1 | . | . | . | . | 50 | .
O=C1/C(=C\c2ccc3c(c2)OCO3)CCC/C1=C/c1ccc2c(c1)OCO2 | . | . | . | . | 48 | .
CCc1nc2c(sc3nc4c(cc32)COC(C)(C)C4)c(=O)n1Cc1ccco1 | . | . | . | . | 53.0 | .
CCOC(=O)c1cc(-c2ccc(OC(F)F)cc2)nc2c1c(=O)[nH]c(=O)n2C | . | . | . | . | 61 | .
NC(=S)N/N=C/c1ccc(-c2ccc(SC(F)F)cc2)o1 | / | . | . | . | 53 | .
COc1ccc(C=NNc2ncnc3scc(-c4ccccc4)c23)cc1OC | . | / | / | / | / | /
NC1=NC(=O)/C(=C\c2ccc(-c3ccc(Cl)cc3)o2)S1 | . | . | . | . | 51 | .
CC(C)(C)c1ccc(OCC(=O)NN=Cc2ccsc2)cc1 | . | / | / | / | / | /
COc1ccccc1Oc1coc2c(CN(C)C)c(O)ccc2c1=O | . | . | . | . | . | .
CCOC(=O)c1c(NC(=O)C(=O)NN=Cc2ccc(O)c(OC)c2)sc2c1CCCCC2 | . | / | / | / | / | /
COCCNC(=S)NN=C(C)c1ccc(C)c([N+](=O)[O-])c1 | . | / | / | / | / | /
COc1ccc(C=NNC(=O)CN2CCSCC2)cc1C | . | / | / | / | / | /
Cc1n[nH]c(=S)n1N=Cc1ccccc1OCc1ccc(Cl)cc1 | . | / | / | / | / | /
O=C(CNc1ccc2c(c1)OCO2)N/N=C\c1ccccc1Cl | / | . | . | . | 81 | .
O=C(CSc1nc2ncc(Br)cc2[nH]1)Nc1ccc2c(c1)OCO2 | . | . | . | . | 50 | .

High-throughput results deposited in PubChem by several laboratories.
